Screens from PubChem BioAssay.
NPY-Y1 antag – NPY-Y1 (human) receptor antagonism; P25929; HEK293-CNG Y1 cells, membrane potential fluorescence; NPY at EC95, then isoproterenol; inhibition, % at 3.6 µM; hit rate 1% among 200,000; AID 1040;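 active = inhibition above the campaign mean inhibition of all tested compounds plus 3 SD, cut at about 20% in these data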
Target sequence (P25929 whole entry, looked up): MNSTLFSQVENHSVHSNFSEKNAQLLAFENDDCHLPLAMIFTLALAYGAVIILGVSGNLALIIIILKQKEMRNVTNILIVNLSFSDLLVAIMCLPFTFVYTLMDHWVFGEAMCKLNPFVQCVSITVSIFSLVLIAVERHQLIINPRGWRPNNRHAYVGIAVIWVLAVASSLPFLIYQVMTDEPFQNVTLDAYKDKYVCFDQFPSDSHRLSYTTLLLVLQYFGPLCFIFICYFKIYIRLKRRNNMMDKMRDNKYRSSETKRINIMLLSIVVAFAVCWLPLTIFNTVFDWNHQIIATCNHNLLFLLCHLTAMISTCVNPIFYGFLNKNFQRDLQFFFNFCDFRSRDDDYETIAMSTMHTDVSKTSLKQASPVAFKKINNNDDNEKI
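material = HEK293 cells with Y1 receptor plus CNG channel | also added = NPY 25 nM then isoproterenol 1 µM plus Ro 20-1724 25 µM | schedule = dye 3 h, compound 60 min room temperature, stimulation 45 min | measured by = membrane potential fluorescence | benchmarks = high control isoproterenol alone, low control NPY with isoproterenol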
NPY-Y2 PAM-ag – potentiates or activates human NPY-Y2 receptor. AID 1359. activation, % at 3.6 µM. cells expressing NPY-Y2, potentiator/agonist read-out. hit rate 0.45% among 220,000; in the data active = activation above about 27%;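 note: cells stimulated with NPY near EC25 plus isoproterenol at EC100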
Target sequence (P49146 whole entry, looked up): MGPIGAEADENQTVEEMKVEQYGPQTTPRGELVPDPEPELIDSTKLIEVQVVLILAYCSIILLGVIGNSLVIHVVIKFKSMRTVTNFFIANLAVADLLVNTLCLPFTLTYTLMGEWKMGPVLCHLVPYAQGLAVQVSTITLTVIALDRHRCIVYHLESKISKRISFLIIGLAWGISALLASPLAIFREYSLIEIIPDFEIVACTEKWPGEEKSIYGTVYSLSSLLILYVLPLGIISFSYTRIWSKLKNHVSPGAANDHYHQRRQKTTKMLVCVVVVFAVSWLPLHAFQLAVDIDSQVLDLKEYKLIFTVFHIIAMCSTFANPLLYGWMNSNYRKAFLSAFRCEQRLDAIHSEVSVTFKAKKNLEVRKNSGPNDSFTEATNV
NPY-Y1 PAM-ag – potentiates or activates human NPY-Y1 receptor. hit rate 0.37% among 220,000. NPY-Y1 expressing cells, potentiator/agonist activation. activation, % at 3.6 µM. P25929. AID 1304; in the data active = activation above about 33%, passing the limit was not always enough;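 note: cells stimulated with NPY at EC10 then isoproterenol at EC100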
b-catenin transl – modulators of beta-catenin nuclear translocation. HeLa beta-catenin nuclear translocation, immunofluorescence imaging. nuclear translocation activity, % at 5 µM. hit rate 0.3% among 190,000. AID 1665;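 active = nuclear translocation activity above 50% at 5 µM, with a well cell count of 50 or more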;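 note: per-cell ratio of nuclear to cytoplasmic median beta-catenin stain intensity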
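Signal – beta-catenin immunofluorescence imaging with DAPI · Test system – human HeLa cell line · Dosing – 5 µM primary single dose, 0.1% DMSO, 0.02–20 µM confirmation series · Measure – % activation, nuclear-to-cytoplasmic median beta-catenin signal ratio per cell · Incubation – 24 h compound exposure at 37°C, 5% CO2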
NPY Y2 blocker – blocks the human neuropeptide Y Y2 receptor; hit rate 0.99% among 140,000; P49146; inhibition, % at 2.7 µM; AID 793; NPY-Y2 expressing cells, antagonist mode; in the data active = inhibition above about 17%
MT stabilize HCS – microtubule stabilizers in HeLa cells; HeLa tubulin immunostaining HCS, 24 h; share of cells brighter than vehicle mean+2SD; % tubulin-high responders, % at 10 µM; hit rate 0.83% among 200,000; AID 2205;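 active = plate Z-score above 3 for both tubulin-high and condensed-nucleus cell shares, with cell loss under 80%, at 10 µM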;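 note: anti alpha tubulin signal scored within the nucleus-defined area of each cell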
Hits are given with their value; 0 = inactive; - = no result given. In the library only some 2.6% were active in any assay of this set; here they are far more common.

SMILES | NPY-Y1 antag | NPY-Y2 PAM-ag | NPY-Y1 PAM-ag | b-catenin transl | NPY Y2 blocker | MT stabilize HCS
Cc1cccc(C)c1NC(=O)CSc1nc(-c2ccco2)cc(C(F)(F)F)n1 | 0 | 0 | 0 | 0 | 0 | 41.0
Cc1cc(C)nc(NCC(O)CNc2ccccc2Cl)n1 (centres undefined) | 0 | 0 | 0 | 0 | 0 | 0
CCOC(=O)CSc1nc2c(sc(=S)n2-c2ccccc2OC)c(=O)n1Cc1ccco1 | 34 | 0 | 0 | 0 | 27 | 0
Cn1c(N)c(C(=O)COc2ccc(Cl)cc2Cl)c(=O)n(C)c1=O | 0 | 0 | 0 | 0 | - | 0
CC(C)c1ccc(NC(=S)NNC(=O)c2cccs2)cc1 | 0 | 0 | 0 | 0 | - | 0
COc1cc2c(cc1OC)CN(C(=O)c1cc3ccccc3oc1=O)CC2 | 0 | 0 | 0 | 0 | 0 | 19.2
COC(=O)c1sccc1NC(=S)N1CCN(C)CC1 | 0 | 0 | 0 | 0 | - | 0
O=C(CNC1CCCCCC1)Nc1ccc(N2CCCC2)cc1 | 0 | 0 | 0 | 0 | 0 | 0
O=C(NCCN1CCOCC1)c1ccccc1-c1ccccc1 | 0 | 0 | 0 | 0 | 0 | 0
CCOC(=O)C(C)Sc1nc(-c2ccco2)cc(C(F)(F)F)c1C#N (centres undefined) | 34 | 0 | 0 | 0 | 20 | 0
COC(=O)c1sc(-c2ccc(Cl)cc2)cc1NC(=O)c1ccccc1C(=O)O | - | 0 | 0 | 0 | - | -
Cc1csc2nc(CSc3nc4ccccc4o3)c(Br)n12 | 23 | 0 | 0 | 0 | 0 | 0
CC(C)=NNc1nc(-c2ccccc2)c(C)s1 | 0 | 0 | 0 | 0 | - | 0
N#CC(C#N)=c1ccc2c(c1)NC1(CCCCC1)N=2 | 0 | 44 | 41 | 0 | 0 | 0
Cn1c(-c2ccc3c(c2)OCO3)cnc1NC(=O)CCC(=O)NCCc1ccccc1 | 0 | 0 | 0 | 0 | 0 | 0
CCC(=O)N1CCN(c2ccc(Cl)cc2NC(=O)c2ccc(Br)o2)CC1 | 0 | 0 | 0 | - | 17.4 | 0
C#CCn1cc(/C=N/NC(=O)c2cc3ccccc3o2)c2ccccc21 | 0 | 0 | 0 | 0 | 0 | 27
NC(=O)c1cc(NC(=O)c2ccc(NS(=O)(=O)c3cccs3)cc2)cc(C(N)=O)c1 | - | 0 | 0 | 0 | - | -
CCOC(=O)N/N=C/c1ccc(N(CC)CC)cc1O | 0 | 0 | 0 | 0 | 0 | 16.5
COc1ccc(OC)c(C2CC(=O)c3c([nH]c(C(=O)OCC4CCCO4)c3C)C2)c1 (centres undefined) | 0 | 0 | 0 | 0 | 0 | 31
Brc1ccc(-c2nnc3c4ccccc4nc(N4CCOCC4)n23)cc1 | 0 | 0 | 0 | 0 | 0 | 0
O=S(=O)(c1ccc(F)cc1)N1CC2CCCN2c2ccc(C(F)(F)F)cc21 (centres undefined) | 0 | 44 | 64 | - | 0 | 0
Cc1c(Cl)cccc1NC(=S)NCC(c1cccnc1)N(C)C (centres undefined) | 0 | 0 | 0 | 0 | - | 0
COc1cc(S(=O)(=O)N2CCOCC2)ccc1NC(=O)COC(=O)CC12CC3CC(CC(C3)C1)C2 | 0 | 0 | 0 | 0 | 0 | 0
Clc1ccccc1-c1ccc(CN2CCN(c3ccccc3)CC2)o1 | 22.7 | 0 | 0 | 0 | 27.7 | 0
SMILES | NPY-Y1 antag | NPY-Y2 PAM-ag | NPY-Y1 PAM-ag | b-catenin transl | NPY Y2 blocker | MT stabilize HCS
N#CCCN(C(=O)COc1ccc(Cl)cc1Cl)c1ccccc1 | 0 | 0 | 0 | - | 0 | 0
COc1ccc(NC(=O)/C(C#N)=C\c2cc(C)n(-c3ccc4c(c3)OCO4)c2C)cc1 | 0 | 0 | 0 | - | 0 | 24.0
COc1ccc(Nc2c([N+](=O)[O-])ccc3c2=NC2(CCCCC2)N=3)cc1 | 0 | 37.9 | 43.7 | 0 | - | 0
CC(C)(C)C1CCc2c(sc(NC(=O)c3cccs3)c2C(=O)N2CCCCC2)C1 (centres undefined) | 0 | 0 | 0 | - | 0 | 0
CCC1CCCCN1CC(=O)Nc1cc(C)nn1-c1nc(C)cc(C)n1 (centres undefined) | 0 | 0 | 0 | 0 | 0 | 52.8
CCCCC(=O)Nc1cc(Cl)ccc1C(=O)O | 0 | 0 | 0 | 0 | - | 0
O=C(NCCN1CCOCC1)c1cnn2c(-c3ccccc3)cc(-c3ccccc3)nc12 | 36 | 0 | 0 | 0 | 20 | 0
CCOc1cc(C=O)cc(Cl)c1OCC(N)=O | 0 | 0 | 0 | 0 | - | 0
O=C(NC12CC3CC(CC(C3)C1)C2)N(Cc1ccccc1)Cc1ccncc1 | 0 | 0 | 0 | 0 | - | 0
C=CCn1cc(/C=N\NC(=O)c2cc3c(ccc4ccccc43)o2)c2ccccc21 | 0 | 0 | 0 | - | 0 | 0
CCN1C(=O)N(CC)C2C1N(CO)C(=O)N2CO (centres undefined) | 0 | 0 | 0 | 0 | - | 0
CNC(=O)/C(=C\c1ccc2c(c1)OCO2)NC(=O)c1ccc(Br)cc1 | 0 | 0 | 0 | 0 | 0 | 0
O=C(Nc1cc(=O)[nH]c(=O)[nH]1)c1cccc(Br)c1 | 0 | 0 | 0 | 0 | - | 25
Oc1ccccc1-c1cc(-c2ccco2)[nH]n1 | 0 | 0 | 0 | 0 | 0 | 0
Cc1nc2sccn2c(=O)c1CCN1CCC(=C(c2ccccc2)c2ccc(F)cc2)CC1 | 39.8 | 0 | 0 | 0 | 44.2 | 0
N#CC(C#N)=C1NC2(CCCCC2)Cc2ccccc21 | - | 0 | 0 | 0 | - | -
c1cc2c3c(cccc3c1)NC1(CCC3(CC1)Nc1cccc4cccc(c14)N3)N2 | - | 56.1 | 60.5 | 0 | - | -
COc1cc2c(cc1OC)CN(C(=O)c1cccs1)CC2 | 0 | 0 | 0 | 0 | 0 | 0
Cc1n[nH]c(=S)n1/N=C/c1cccc(OCc2ccccc2)c1 | 0 | 0 | 0 | 0 | - | 0
COC(=O)c1sccc1NC(=S)N1CCN(c2cc(C)ccc2C)CC1 | 0 | 0 | 0 | 0 | 0 | 17.3
Cc1ccc(C)c(C(=O)Nc2cc(C)nn2-c2nc(C)cc(C)n2)c1 | 0 | 0 | 0 | 0 | - | 13
CNC(=O)NC(=O)COC(=O)CCCSc1nc2ccccc2s1 | 0 | 0 | 0 | 0 | 0 | 0
CN(C)S(=O)(=O)c1cccc(NC(=O)CSc2nc3c(cc2C#N)C(=O)CC(C)(C)C3)c1 | 0 | 0 | 0 | 0 | 0 | 24
COc1ccc(OC)c(C2CC(=O)c3c([nH]c(C(=O)OC(C)C)c3C)C2)c1 (centres undefined) | 0 | 0 | 0 | - | 0 | 0
N#Cc1c(NCCN)nc(-c2ccccc2)c2c1CCCC2 | 29 | 0 | 0 | - | 24 | 0
SMILES | NPY-Y1 antag | NPY-Y2 PAM-ag | NPY-Y1 PAM-ag | b-catenin transl | NPY Y2 blocker | MT stabilize HCS
CSc1nc(Oc2ccc3ccccc3c2)c2sccc2n1 | 0 | 0 | 0 | 86 | 0 | 41
Cc1cc(Nc2cccc(F)c2)nc(-c2ccccc2O)n1 | 0 | 42 | 40 | 0 | 0 | 0
O=C(COc1ccc(Cl)cc1)N(Cc1ccccc1)c1nc(-c2ccccc2)cs1 | 0 | 0 | 0 | 0 | 0 | 0
CCSc1nc2c(cnn2-c2ccccc2)c(=O)n1N | - | 0 | 0 | 0 | - | -
COc1ccc(N(CC(=O)Nc2cc(Cl)ccc2OC)S(=O)(=O)c2c(C)noc2C)cc1 | 0 | 0 | 0 | 0 | 0 | 16
COc1cccc2c(SCC(=O)N/N=C/c3ccc(O)c(O)c3)cc(C)nc12 | 0 | 0 | 0 | 0 | - | 10
COc1ccccc1Nc1ncc(-c2cccs2)s1 | 0 | 0 | 0 | 106.6 | 0 | 0
